STAT3 activator: activators of IL-6 induced STAT3 signaling | U3A cells, IL-6 STAT3-luciferase reporter, luminescence; 100% = signal with IL-6 EC80 alone | activation (% of control), % at 5.6 µM | 190,000 tested, 0.91% active | AID 871;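 active = activation above the screen-wide mean of compound activation plus 3 SD, cut at about 130% in these data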
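Material: STAT1-lacking human U3A cells, STAT3 luciferase reporter | Benchmarks: IL-6-only wells as 100% reference | Probe or stimulus: IL-6 (33 ng/mL) | Timing: Compound 1 h, then IL-6 6 h at 37 °C | Detection: Luminescence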
AHR act: activators of human aryl hydrocarbon receptor | activation, % at 5 µM | P35869 | AHR-responsive luciferase reporter cells, luminescence | 320,000 tested, 2.5% active; in the data active = activation above about 47%
Target sequence (P35869 whole entry, looked up): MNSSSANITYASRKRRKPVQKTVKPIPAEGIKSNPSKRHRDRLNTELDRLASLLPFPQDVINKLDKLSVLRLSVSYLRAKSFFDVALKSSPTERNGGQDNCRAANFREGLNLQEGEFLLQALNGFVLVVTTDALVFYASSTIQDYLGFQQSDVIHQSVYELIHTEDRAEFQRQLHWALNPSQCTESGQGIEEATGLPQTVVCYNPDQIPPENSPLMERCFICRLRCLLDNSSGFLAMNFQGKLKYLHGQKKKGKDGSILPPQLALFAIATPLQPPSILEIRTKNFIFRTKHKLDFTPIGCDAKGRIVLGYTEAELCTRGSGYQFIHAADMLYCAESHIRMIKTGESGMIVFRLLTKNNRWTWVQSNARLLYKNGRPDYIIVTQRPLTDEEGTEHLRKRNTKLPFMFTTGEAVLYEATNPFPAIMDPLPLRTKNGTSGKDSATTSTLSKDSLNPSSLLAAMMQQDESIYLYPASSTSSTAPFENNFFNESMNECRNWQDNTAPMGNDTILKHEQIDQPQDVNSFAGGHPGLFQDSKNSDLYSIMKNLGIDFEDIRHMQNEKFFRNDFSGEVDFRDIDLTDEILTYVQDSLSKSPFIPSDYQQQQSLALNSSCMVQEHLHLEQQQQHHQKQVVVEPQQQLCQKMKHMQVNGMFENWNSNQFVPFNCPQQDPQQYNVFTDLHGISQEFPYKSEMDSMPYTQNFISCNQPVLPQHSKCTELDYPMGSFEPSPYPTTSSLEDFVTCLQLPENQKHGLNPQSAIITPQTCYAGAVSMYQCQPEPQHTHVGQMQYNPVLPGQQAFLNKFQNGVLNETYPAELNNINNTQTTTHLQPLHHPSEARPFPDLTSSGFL
PolyA inhibitor: blocks polyadenylation in yeast reporter cells | activity score, % at 12 µM | 300,000 tested, 0.02% active | AID 1875 | S. cerevisiae SKY197-pL101 polyadenylation reporter, beta-gal luminescence; efflux-impaired pdr1/pdr3 knockout yeast; score 100 = 6 SD above DMSO;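 active = lowest replicate activity score at least 50, where 100 means six control SD above control mean; inconclusive = lowest score under 50 but half or more replicates reach 50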;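 also: yeast exposed to compound for 9 h at 30 °C; higher score means more reporter readthrough which indicates perturbed polyadenylation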
HSF1 inh: HSF1 inhibition; 300,000 tested, 0.77% active; NIH3T3-HGL HSE-luciferase, MG132-induced, luminescence 8 h; hits give low values; activity change, negative = inhibition, % at 7.5 µM (by protocol);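 active = more than half of replicate wells show activity change below -50%, luminescence cut by over half; inconclusive = some wells, but at most half, below -50%; inactive = no replicate well below -50%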;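 also: luciferase reports HSF-1 transcriptional activity via heat shock element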
PERK inhibitor: blocks human PERK kinase | inhibition, % at 5.6 µM | CHO PERK-DD fusion, SEAP luminescence translation reporter | 220,000 tested, 0.17% active | AID 1416;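 active = inhibition above the mean inhibition of all tested compounds plus 3 SD, set separately per screening campaign, cut at about 2.9% in these data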;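 also: PERK kinase domain activated by AP20187 dimerizer at 100 nM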
Hsp70 act: Hsp70 transcriptional activation, primary screen. 200,000 tested, 0.04% active. HeLa Hsp70 promoter luciferase reporter, luminescence; scaled: vehicle 0, proteasome-inhibitor control 100%. activation, % at 10 µM;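 active = activation above the mean across all tested compounds plus 3 SD, cutoff set per campaign, cut at about 5.5% in these data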
A number is an active result. This is a sample that favours compounds with a hit; in the whole collection about 3.6% have one here.

What do the screens show for `COc1cccc(CN2CC(C(=O)NCCCCc3ccccn3)CCC2=O)c1` (configuration not stated)?
PolyA inhibitor: inactive; HSF1 inh: inactive

What do the screens show for `S=c1nc(-c2ccc(Br)cc2)[nH]c2ccccc12`?
AHR act: inactive; PolyA inhibitor: inactive; HSF1 inh: inactive; PERK inhibitor: 3.0

Results for CC(C)(C)c1ccc(S(=O)(=O)/N=C2\C=C(NS(=O)(=O)c3ccccc3)C(=O)c3ccccc32)cc1 ?
AHR act: 54; PolyA inhibitor: inactive; HSF1 inh: inactive

What do the screens show for `Cc1ccc2cccc(OCc3ccc(F)cc3)c2n1`?
AHR act: inactive; PolyA inhibitor: inactive; HSF1 inh: inactive

How did Cc1sc2ncnc(NCCc3ccc(S(N)(=O)=O)cc3)c2c1C do in these assays?
STAT3 activator: inactive; AHR act: inactive; PolyA inhibitor: inactive; HSF1 inh: -51.4; PERK inhibitor: inactive; Hsp70 act: inactive

Results for Cc1cc(=O)[nH]c(NN=C2CCC(C(C)(C)C)CC2)n1 (configuration not stated) ?
STAT3 activator: inactive; AHR act: inactive; PolyA inhibitor: inactive; HSF1 inh: inconclusive; PERK inhibitor: inactive; Hsp70 act: inactive

What do the screens show for `O=C(NCCc1ccccc1)c1ccc2c(c1)OCCCO2`?
AHR act: inactive; PolyA inhibitor: inactive; HSF1 inh: -83

How did O=C1Nc2ccccc2/C1=C/c1cnc(-c2ccccc2)[nH]1 do in these assays?
AHR act: 73; PolyA inhibitor: inactive; HSF1 inh: inactive; PERK inhibitor: inactive

How did Cc1cccc(CNC(=O)C2CCC(=O)N(Cc3ccccc3F)C2)n1 (configuration not stated) do in these assays?
PolyA inhibitor: inactive; HSF1 inh: inactive

Results for O=C(N1CCCCC1)N1CCN(S(=O)(=O)c2ccccc2)CC1 ?
AHR act: inactive; PolyA inhibitor: inactive; HSF1 inh: -70.9

What do the screens show for `CCCOC1CCCN(C(=O)c2cc(COc3ccc(-n4cncn4)cc3)on2)C1` (configuration not stated)?
AHR act: inactive; PolyA inhibitor: inactive; HSF1 inh: inactive

What do the screens show for `CCCN1C(=O)C2(C(C(=O)c3ccc(C)o3)=C(O)C(=O)N2CCCOC)c2ccccc21` (configuration not stated)?
AHR act: inactive; PolyA inhibitor: inactive; HSF1 inh: inactive; PERK inhibitor: inactive

How did NS(=O)(=O)c1ccc(CNC(=O)Cc2ccccc2[N+](=O)[O-])cc1 do in these assays?
AHR act: inactive; PolyA inhibitor: inactive; HSF1 inh: inactive

What do the screens show for `COc1ccccc1NC(=O)CC(=O)Nc1ccccc1OC`?
AHR act: 68.7; PolyA inhibitor: inactive; HSF1 inh: inactive

Results for S=c1nc(-c2ccccc2)[nH]c2ccccc12 ?
STAT3 activator: inactive; AHR act: 57.4; PolyA inhibitor: inactive; HSF1 inh: inactive; PERK inhibitor: inactive; Hsp70 act: inactive

How did O=C(O)CN1C(=O)/C(=C\c2cccc(OCc3ccc(Cl)cc3)c2)SC1=S do in these assays?
AHR act: inactive; PolyA inhibitor: inactive; HSF1 inh: inactive

Results for CCCSc1nnc(CSc2nc(C)cc(C)n2)n1C ?
STAT3 activator: inactive; AHR act: inactive; PolyA inhibitor: inactive; HSF1 inh: inactive; PERK inhibitor: inactive; Hsp70 act: inactive

Results for COC(=O)c1cc(S(=O)(=O)NCCc2ccccc2)c[nH]1 ?
AHR act: inactive; PolyA inhibitor: inactive; HSF1 inh: -81.3

How did COc1ccc(OC)c(Nc2nc(-c3sc(C)nc3C)cs2)c1 do in these assays?
STAT3 activator: inactive; AHR act: inactive; PolyA inhibitor: inactive; HSF1 inh: inactive; PERK inhibitor: inactive; Hsp70 act: inactive

What do the screens show for `Cc1cc(C(=O)COc2cc(F)ccc2[N+](=O)[O-])c(C)n1C1CC1`?
STAT3 activator: inactive; AHR act: 76; PolyA inhibitor: inactive; HSF1 inh: inactive; PERK inhibitor: inactive; Hsp70 act: inactive

How did CN(C)c1ccc(/C=C2/NC(=O)NC2=O)cc1 do in these assays?
STAT3 activator: inactive; AHR act: 108; PolyA inhibitor: inactive; HSF1 inh: inactive; PERK inhibitor: inactive; Hsp70 act: inactive

Results for Clc1ccc2[nH]c3c(NCC4CCCO4)ncnc3c2c1 (configuration not stated) ?
STAT3 activator: inactive; AHR act: 76; PolyA inhibitor: inactive; HSF1 inh: inactive; PERK inhibitor: inactive; Hsp70 act: inactive

How did O=C(/C=C/c1c(Cl)cccc1Cl)NCCCn1ccnc1 do in these assays?
AHR act: 47.6; PolyA inhibitor: inactive; HSF1 inh: inactive

Results for O=C/C(=C\Nc1ccccn1)c1nc2cc(Cl)ccc2o1 ?
STAT3 activator: 134.5; AHR act: inactive; PolyA inhibitor: inactive; HSF1 inh: inactive; PERK inhibitor: inactive; Hsp70 act: inactive

Results for Cc1ccc(S(=O)(=O)Nc2ccccc2C(N)=O)cc1 ?
STAT3 activator: 134.4; AHR act: inactive; PolyA inhibitor: inactive; HSF1 inh: inactive; PERK inhibitor: inactive; Hsp70 act: inactive

How did O=C(COC(=O)C1CC2C=CC1C2)Nc1ccc([N+](=O)[O-])cc1 (configuration not stated) do in these assays?
AHR act: inactive

What do the screens show for `Cc1ccc(/C=N/Nc2nc(Cl)c(Cl)cc2Cl)s1`?
STAT3 activator: inactive; AHR act: 54.2; PolyA inhibitor: inactive; HSF1 inh: inactive; PERK inhibitor: inactive; Hsp70 act: inactive

What do the screens show for `O=C(COc1ccccc1/C=C1\SC(=O)NC1=O)Nc1ccccc1`?
STAT3 activator: inactive; AHR act: 56.9; PolyA inhibitor: inactive; HSF1 inh: inactive; PERK inhibitor: inactive; Hsp70 act: inactive

Results for Nc1c(Cl)cc(C2=NCCn3nc4cc(C(F)(F)F)ccc4c32)cc1Cl ?
AHR act: 54; PolyA inhibitor: inactive; HSF1 inh: inactive

What do the screens show for `CC(=O)n1cc([C@@H]2C=C(C(=O)Nc3ccccc3)O[C@H](OCCCCO)C2)c2ccccc21`?
AHR act: 57; PolyA inhibitor: inactive; HSF1 inh: inactive; PERK inhibitor: inactive; Hsp70 act: inactive

Results for CN(C(=O)c1nn(C)c2c1CSc1ccccc1-2)c1ccccc1Cl ?
AHR act: inactive; PolyA inhibitor: inactive; HSF1 inh: inactive

How did CCCC(=O)Nc1ccc2c(c1)nc(CCN1CCCCC1)n2C do in these assays?
AHR act: inactive; PolyA inhibitor: inactive; HSF1 inh: inactive; PERK inhibitor: inactive

Results for O=C(NCc1n[nH]c(=S)n1-c1cccc(C(F)(F)F)c1)c1ccco1 ?
AHR act: inactive; PolyA inhibitor: inactive; HSF1 inh: inactive
